According to ChEMBL document CHEMBL5303300, “EUbOPEN Chemogenomics Library - Multiplex” (2023):
Several values for one entry are separate records, joined by “and”; a condition that tells them apart may be missing. Equal values may be shown once.

Tested on: HEK-293T
Test: Multiplex assay against HEK293T
Format: toxicity, cell-based
Conditions: human, number of replicates 2
Outline: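 On a CQ1 microscope at 37°C and 5% CO2, live cells were imaged after compound addition. They had been stained at seeding with Hoechst33342, BioTracker Green Microtubule Cytoskeleton Dye, MitoTracker Red and Annexin V Alexa Fluor 680. CellPathfinder machine-learning gating assigned cells to Hoechst high-intensity objects or normal cells, normal cells to healthy, pyknosed or fragmented nuclei, and pyknosed cells to mitotic or apoptotic. Tubulin, mitochondrial-mass and membrane-permeability phenotypes are per cents of healthy-nucleus cells.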

[1] = 12 h, 1 µM, compound concentration 1 uM
[2] = 12 h, 10 µM, compound concentration 10 uM
[3] = 24 h, 1 µM, compound concentration 1 uM
[4] = 24 h, 10 µM, compound concentration 10 uM
[5] = 48 h, 1 µM, compound concentration 1 uM
[6] = 48 h, 10 µM, compound concentration 10 uM

## COc1cc(OC)cc(C(=O)NNC(=O)Nc2cccc3ccccc23)c1
[1]
  Population Apoptotic (%): 42% and 53%
  Population Fragmented Nuclei (%): 2% and 1%
  Population Healthy Nuclei (%): 86% and 85%
  Population Hoechst High Intensity Objects (%): 4%
  Population Membrane Permeable-Phenotype (%): 1% and 2%
  Population Mitochondria Different-Phenotype (%): 14% and 16%
  Population Mitotic Cells (%): 57% and 46%
  Population Normal (%): 95%
  Population Pyknosed Nuclei (%): 10% and 13%
  Population Tubulin-Different-Phenotype (%): 43% and 47%
  Total Cell Count: 709 and 572
[2]
  Population Apoptotic (%): 42% and 34%
  Population Fragmented Nuclei (%): 3%
  Population Healthy Nuclei (%): 84% and 83%
  Population Hoechst High Intensity Objects (%): 6% and 4%
  Population Membrane Permeable-Phenotype (%): 5% and 4%
  Population Mitochondria Different-Phenotype (%): 15% and 12%
  Population Mitotic Cells (%): 57% and 65%
  Population Normal (%): 93% and 95%
  Population Pyknosed Nuclei (%): 12% and 13%
  Population Tubulin-Different-Phenotype (%): 60% and 46%
  Total Cell Count: 571 and 696
[3]
  Population Apoptotic (%): 25% and 34%
  Population Fragmented Nuclei (%): 3%
  Population Healthy Nuclei (%): 90% and 89%
  Population Hoechst High Intensity Objects (%): 8% and 6%
  Population Membrane Permeable-Phenotype (%): 2%
  Population Mitochondria Different-Phenotype (%): 4%
  Population Mitotic Cells (%): 74% and 65%
  Population Normal (%): 91% and 93%
  Population Pyknosed Nuclei (%): 5% and 6%
  Population Tubulin-Different-Phenotype (%): 28% and 29%
  Total Cell Count: 1130 and 899
[4]
  Population Apoptotic (%): 36% and 29%
  Population Fragmented Nuclei (%): 4% and 6%
  Population Healthy Nuclei (%): 84% and 86%
  Population Hoechst High Intensity Objects (%): 6% and 4%
  Population Membrane Permeable-Phenotype (%): 4% and 3%
  Population Mitochondria Different-Phenotype (%): 9% and 4%
  Population Mitotic Cells (%): 63% and 70%
  Population Normal (%): 93% and 95%
  Population Pyknosed Nuclei (%): 11% and 6%
  Population Tubulin-Different-Phenotype (%): 50% and 27%
  Total Cell Count: 700 and 1003
[5]
  Population Apoptotic (%): 8% and 15%
  Population Fragmented Nuclei (%): 12% and 9%
  Population Healthy Nuclei (%): 84% and 87%
  Population Hoechst High Intensity Objects (%): 9%
  Population Membrane Permeable-Phenotype (%): 4%
  Population Mitochondria Different-Phenotype (%): 0%
  Population Mitotic Cells (%): 91% and 84%
  Population Normal (%): 91% and 90%
  Population Pyknosed Nuclei (%): 3% and 2%
  Population Tubulin-Different-Phenotype (%): 11% and 16%
  Total Cell Count: 2889 and 1933
[6]
  Population Apoptotic (%): 8% and 17%
  Population Fragmented Nuclei (%): 10% and 12%
  Population Healthy Nuclei (%): 82% and 84%
  Population Hoechst High Intensity Objects (%): 6% and 8%
  Population Membrane Permeable-Phenotype (%): 4% and 5%
  Population Mitochondria Different-Phenotype (%): 3% and 0%
  Population Mitotic Cells (%): 91% and 82%
  Population Normal (%): 93% and 91%
  Population Pyknosed Nuclei (%): 6% and 3%
  Population Tubulin-Different-Phenotype (%): 30% and 17%
  Total Cell Count: 1120 and 2017

## Cn1cc(-n2cnc3c(NCc4nc5cc(Cl)c(Cl)cc5[nH]4)nc(N4CCOCC4)nc32)cn1
[1]
  Population Apoptotic (%): 69% and 59%
  Population Fragmented Nuclei (%): 3% and 5%
  Population Healthy Nuclei (%): 76% and 75%
  Population Hoechst High Intensity Objects (%): 16% and 17%
  Population Membrane Permeable-Phenotype (%): 3% and 1%
  Population Mitochondria Different-Phenotype (%): 65% and 66%
  Population Mitotic Cells (%): 30% and 40%
  Population Normal (%): 83% and 82%
  Population Pyknosed Nuclei (%): 20% and 19%
  Population Tubulin-Different-Phenotype (%): 83% and 84%
  Total Cell Count: 293 and 335
[2]
  Population Apoptotic (%): 71% and 65%
  Population Fragmented Nuclei (%): 4% and 2%
  Population Healthy Nuclei (%): 78% and 76%
  Population Hoechst High Intensity Objects (%): 18% and 12%
  Population Membrane Permeable-Phenotype (%): 1% and 2%
  Population Mitochondria Different-Phenotype (%): 77% and 73%
  Population Mitotic Cells (%): 28% and 34%
  Population Normal (%): 81% and 87%
  Population Pyknosed Nuclei (%): 16% and 20%
  Population Tubulin-Different-Phenotype (%): 95% and 96%
  Total Cell Count: 262 and 266
[3]
  Population Apoptotic (%): 72% and 66%
  Population Fragmented Nuclei (%): 2% and 4%
  Population Healthy Nuclei (%): 72% and 74%
  Population Hoechst High Intensity Objects (%): 25% and 27%
  Population Membrane Permeable-Phenotype (%): 3% and 0%
  Population Mitochondria Different-Phenotype (%): 75% and 82%
  Population Mitotic Cells (%): 27% and 33%
  Population Normal (%): 74% and 72%
  Population Pyknosed Nuclei (%): 25% and 20%
  Population Tubulin-Different-Phenotype (%): 78% and 89%
  Total Cell Count: 256 and 257
[4]
  Population Apoptotic (%): 69% and 85%
  Population Fragmented Nuclei (%): 2% and 5%
  Population Healthy Nuclei (%): 81% and 80%
  Population Hoechst High Intensity Objects (%): 21% and 11%
  Population Membrane Permeable-Phenotype (%): 2% and 0%
  Population Mitochondria Different-Phenotype (%): 87% and 88%
  Population Mitotic Cells (%): 30% and 14%
  Population Normal (%): 78% and 88%
  Population Pyknosed Nuclei (%): 15% and 13%
  Population Tubulin-Different-Phenotype (%): 92% and 95%
  Total Cell Count: 217
[5]
  Population Apoptotic (%): 69% and 62%
  Population Fragmented Nuclei (%): 7% and 6%
  Population Healthy Nuclei (%): 69% and 74%
  Population Hoechst High Intensity Objects (%): 20% and 29%
  Population Membrane Permeable-Phenotype (%): 5% and 1%
  Population Mitochondria Different-Phenotype (%): 66% and 78%
  Population Mitotic Cells (%): 30% and 37%
  Population Normal (%): 79% and 70%
  Population Pyknosed Nuclei (%): 22% and 19%
  Population Tubulin-Different-Phenotype (%): 75% and 87%
  Total Cell Count: 308 and 317
[6]
  Population Apoptotic (%): 70% and 84%
  Population Fragmented Nuclei (%): 5%
  Population Healthy Nuclei (%): 78% and 70%
  Population Hoechst High Intensity Objects (%): 17% and 11%
  Population Membrane Permeable-Phenotype (%): 1% and 2%
  Population Mitochondria Different-Phenotype (%): 89% and 87%
  Population Mitotic Cells (%): 29% and 16%
  Population Normal (%): 82% and 88%
  Population Pyknosed Nuclei (%): 16% and 23%
  Population Tubulin-Different-Phenotype (%): 94% and 93%
  Total Cell Count: 275 and 237

## CS(=O)(=O)c1ccc(C(=O)Nc2cccc(COc3ccc(Br)cc3CN3CC[C@@H](O)C3)c2)c(Cl)c1.O=CO
[1]
  Population Apoptotic (%): 57% and 47%
  Population Healthy Nuclei (%): 78% and 79%
  Population Mitotic Cells (%): 42% and 52%
  Total Cell Count: 501 and 560
[2]
  Population Apoptotic (%): 44% and 57%
  Population Healthy Nuclei (%): 87% and 85%
  Population Mitotic Cells (%): 55% and 42%
  Total Cell Count: 619 and 489
[3]
  Population Apoptotic (%): 54% and 48%
  Population Healthy Nuclei (%): 84% and 83%
  Population Mitotic Cells (%): 45% and 51%
  Total Cell Count: 735 and 812
[4]
  Population Apoptotic (%): 50% and 66%
  Population Healthy Nuclei (%): 85% and 84%
  Population Mitotic Cells (%): 50% and 33%
  Total Cell Count: 658 and 521
[5]
  Population Apoptotic (%): 30% and 25%
  Population Healthy Nuclei (%): 85%
  Population Mitotic Cells (%): 69% and 75%
  Total Cell Count: 1702 and 1674
[6]
  Population Apoptotic (%): 40% and 59%
  Population Healthy Nuclei (%): 85%
  Population Mitotic Cells (%): 60% and 40%
  Total Cell Count: 998 and 697

## CS(=O)(=O)c1ccc(C(=O)Nc2cc(F)cc(COc3ccc(Br)cc3CN3CC[C@H](O)C3)c2)c(Cl)c1.O=CO
[1]
  Population Apoptotic (%): 63%
  Population Healthy Nuclei (%): 81% and 82%
  Population Mitotic Cells (%): 45% and 36%
  Population Pyknosed Nuclei (%): 16% and 13%
  Total Cell Count: 543 and 646
[2]
  Population Apoptotic (%): 68% and 69%
  Population Healthy Nuclei (%): 83% and 84%
  Population Mitotic Cells (%): 31% and 30%
  Population Pyknosed Nuclei (%): 13%
  Total Cell Count: 462 and 578
[3]
  Population Apoptotic (%): 60% and 50%
  Population Healthy Nuclei (%): 82%
  Population Mitotic Cells (%): 39% and 49%
  Total Cell Count: 757 and 913
[4]
  Population Apoptotic (%): 70%
  Population Healthy Nuclei (%): 79% and 83%
  Population Mitotic Cells (%): 29%
  Population Pyknosed Nuclei (%): 17%
  Total Cell Count: 505 and 555
[5]
  Population Apoptotic (%): 34% and 23%
  Population Healthy Nuclei (%): 85%
  Population Mitotic Cells (%): 65% and 76%
  Population Pyknosed Nuclei (%): 3% and 4%
  Total Cell Count: 1715 and 1868
[6]
  Population Apoptotic (%): 54% and 57%
  Population Healthy Nuclei (%): 85% and 80%
  Population Mitotic Cells (%): 46% and 42%
  Population Pyknosed Nuclei (%): 8% and 10%
  Total Cell Count: 633 and 761
